{
  "source": "paper PMC11913021",
  "about": "(Journal of Medicinal Chemistry, 2024)",
  "assay_type_in_all_cases": "cell-based",
  "key": {"wild-type PLD1": {"molecular_target": "T1, wild-type PLD1 (Homo sapiens, UniProt Q13393)", "T1 sequence (Q13393 1-1036 isoform Q13393-2)": "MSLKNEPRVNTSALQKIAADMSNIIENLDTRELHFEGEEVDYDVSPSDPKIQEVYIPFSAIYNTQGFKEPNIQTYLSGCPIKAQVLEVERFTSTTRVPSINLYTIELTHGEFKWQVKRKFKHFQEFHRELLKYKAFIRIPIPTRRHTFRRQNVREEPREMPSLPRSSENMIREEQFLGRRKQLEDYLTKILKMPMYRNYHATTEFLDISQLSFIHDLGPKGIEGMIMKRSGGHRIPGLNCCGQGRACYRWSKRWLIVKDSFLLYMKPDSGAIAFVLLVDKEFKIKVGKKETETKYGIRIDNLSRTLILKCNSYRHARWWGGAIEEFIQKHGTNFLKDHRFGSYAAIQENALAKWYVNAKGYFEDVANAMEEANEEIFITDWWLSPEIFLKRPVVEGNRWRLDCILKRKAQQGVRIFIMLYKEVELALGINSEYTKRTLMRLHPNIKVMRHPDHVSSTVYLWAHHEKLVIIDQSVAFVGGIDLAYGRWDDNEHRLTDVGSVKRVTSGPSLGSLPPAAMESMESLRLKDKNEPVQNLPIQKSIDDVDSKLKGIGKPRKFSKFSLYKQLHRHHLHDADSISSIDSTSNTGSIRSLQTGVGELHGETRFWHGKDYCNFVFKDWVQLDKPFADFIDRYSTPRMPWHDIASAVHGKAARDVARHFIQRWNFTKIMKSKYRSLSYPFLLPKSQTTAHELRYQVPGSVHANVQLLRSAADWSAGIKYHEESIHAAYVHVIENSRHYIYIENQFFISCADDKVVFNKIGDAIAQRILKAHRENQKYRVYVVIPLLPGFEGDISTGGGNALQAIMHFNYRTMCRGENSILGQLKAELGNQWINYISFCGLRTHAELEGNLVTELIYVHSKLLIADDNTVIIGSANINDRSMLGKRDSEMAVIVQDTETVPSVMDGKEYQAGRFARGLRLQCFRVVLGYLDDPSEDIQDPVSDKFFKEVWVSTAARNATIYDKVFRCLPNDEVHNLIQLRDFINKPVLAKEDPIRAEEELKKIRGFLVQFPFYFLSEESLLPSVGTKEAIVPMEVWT", "assay": "PLD activity assay in wild-type PLD1-transfected cells"}, "PLD1": {"molecular_target": "T2, PLD1 (Homo sapiens, UniProt Q13393)", "T2 sequence (Q13393 1-1074)": "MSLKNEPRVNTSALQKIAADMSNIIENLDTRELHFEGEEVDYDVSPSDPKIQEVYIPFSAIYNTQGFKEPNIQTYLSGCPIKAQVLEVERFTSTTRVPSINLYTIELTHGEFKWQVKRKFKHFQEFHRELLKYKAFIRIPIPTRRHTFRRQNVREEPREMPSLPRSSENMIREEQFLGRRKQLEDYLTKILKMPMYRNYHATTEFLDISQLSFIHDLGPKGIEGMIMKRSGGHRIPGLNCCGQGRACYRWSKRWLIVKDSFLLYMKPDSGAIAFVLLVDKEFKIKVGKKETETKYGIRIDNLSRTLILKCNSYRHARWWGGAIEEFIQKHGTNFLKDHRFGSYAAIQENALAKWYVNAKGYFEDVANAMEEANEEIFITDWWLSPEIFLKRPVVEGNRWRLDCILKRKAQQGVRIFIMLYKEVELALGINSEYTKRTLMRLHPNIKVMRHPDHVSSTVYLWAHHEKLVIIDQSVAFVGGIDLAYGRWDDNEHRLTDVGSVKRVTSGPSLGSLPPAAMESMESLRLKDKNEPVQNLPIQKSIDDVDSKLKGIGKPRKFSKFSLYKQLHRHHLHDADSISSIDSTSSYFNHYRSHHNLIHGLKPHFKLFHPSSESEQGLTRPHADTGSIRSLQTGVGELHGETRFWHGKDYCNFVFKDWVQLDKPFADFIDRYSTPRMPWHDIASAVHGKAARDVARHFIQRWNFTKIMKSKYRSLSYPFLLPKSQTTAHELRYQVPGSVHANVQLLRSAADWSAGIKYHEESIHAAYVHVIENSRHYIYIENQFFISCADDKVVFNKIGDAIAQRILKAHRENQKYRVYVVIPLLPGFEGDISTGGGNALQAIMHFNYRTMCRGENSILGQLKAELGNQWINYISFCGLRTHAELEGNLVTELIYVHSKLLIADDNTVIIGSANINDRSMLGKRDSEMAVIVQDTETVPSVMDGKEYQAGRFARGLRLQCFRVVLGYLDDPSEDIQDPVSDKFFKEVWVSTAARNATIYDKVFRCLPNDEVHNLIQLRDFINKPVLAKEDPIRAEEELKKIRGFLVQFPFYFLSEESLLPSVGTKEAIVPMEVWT", "assay": "PLD activity in PLD1-overexpressing A549 cells"}, "A549 cells [1]": {"system": "A549 cells", "assay": "Transwell migration and invasion assay", "summary_of_the_method": "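Cells at 5 × 10^4 cells/ml in serum-free medium placed in 8 μm pore transwell chambers; for invasion the chambers were Matrigel-precoated. After 24 h, non-migrated cells were swabbed off. Cells on the underside were fixed in 4% PFA for 20 min, stained with crystal violet for 10 min, and counted by light microscopy.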"}, "A549 cells [2]": {"system": "A549 cells", "assay": "Cell apoptosis assay", "conditions": "flow cytometry and caspase-3 activity assay", "summary_of_the_method": "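Apoptosis detected by Annexin V-FITC staining and flow cytometry. For caspase-3, cells were grown to about 40% density and given test compound, or the inhibitor Ac-DEVD-CHO, at 10 μM for 48 h. After a PBS wash, 1 μM NucView 488 caspase-3 substrate was added for 30 min at RT, then 1 μM Hoechst 33342. Both fluorescences were read on a plate reader.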"}, "[3]": {"system": "EGFR-RAS-mediated signaling pathways", "assay": "Immunoblot of RAS downstream molecules in EGF-stimulated A549 cells", "summary_of_the_method": "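Lysates made in passive buffer with protease and phosphatase inhibitor cocktail, boiled 5 min, then separated by SDS-PAGE and transferred to PVDF. Membranes blocked in TBS-T with 5% BSA and probed overnight at 4 °C for phospho- and total Akt, ERK and IκBα. HRP-conjugated secondary antibodies and chemiluminescence were used for detection.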"}},
  "data": [
    {"substance": "N-(3,5-Bis(trifluoromethyl)phenyl)-3-(1H-indol-3-yl)propanamide [3r]", "values": [
      {"measurement": "PLD activity", "setting": "wild-type PLD1", "result": "significantly suppressed"},
      {"measurement": "PLD1 activity", "setting": "PLD1", "result": "selectively suppressed"},
      {"measurement": "invasion", "setting": "A549 cells [1]", "result": "significantly inhibited"},
      {"measurement": "migration", "setting": "A549 cells [1]", "result": "significantly inhibited"},
      {"measurement": "apoptosis of A549 cells", "setting": "A549 cells [2]", "result": "induced"},
      {"measurement": "phospho-Akt, phospho-ERK, and phospho-IkBα levels", "setting": "[3]", "result": "markedly reduced"}
    ]}
  ]
}
